Assay results from ChEMBL document CHEMBL1123756, “Cardiotonic agents. 5. 1,2-Dihydro-5-[4-(1H-imidazol-1-yl)phenyl]-6-methyl-2-oxo-3- pyridinecarbonitriles and related compounds. Synthesis and inotropic activity” (J Med Chem, 1987).

Tests used:
Canis familiaris [1] = test: Mean arterial blood pressure (MABP) in an acutely instrumented anesthetized dog model at 0.1 mg/kg intravenous dose; type: functional, Canis lupus familiaris
In short: (§1)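 Adult mongrel dogs of either sex, anesthetized with pentobarbital 35 mg/kg IV and maintained by infusion at 5 mg/kg per h. Control data collected for 30 min. Drug given IV in saline (or dilute HCl/NaOH diluted with saline), 0.1 mL/kg over 1 min. Ascending doses, usually half-log apart, 10-30 min between doses, one compound per dog. Recorded LV dP/dtmax, heart rate and aortic pressure as % change from control.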

Canis familiaris [2] = test: Myocardial contractility in an acutely instrumented anesthetized dog model at 0.001 mg/kg intravenous dose; type: functional, Canis lupus familiaris, Myocardium; in short: as §1
Canis familiaris [3] = test: Mean arterial blood pressure (MABP) in an acutely instrumented anesthetized dog model at 0.01 mg/kg intravenous dose; type: functional, Canis lupus familiaris; in short: as §1
Canis familiaris [4] = test: Mean arterial blood pressure (MABP) in an acutely instrumented anesthetized dog model at 0.03 mg/kg intravenous dose; type: functional, Canis lupus familiaris; in short: as §1
Canis familiaris [5] = test: Mean arterial blood pressure (MABP) in an acutely instrumented anesthetized dog model at 1 mg/kg intravenous dose; type: functional, Canis lupus familiaris; in short: as §1
Canis familiaris [6] = test: Heart rate (HR) in an acutely instrumented anesthetized dog model at […] intravenous dose; type: functional, Canis lupus familiaris
Canis familiaris [7] = test: Myocardial contractility in an acutely instrumented anesthetized dog model at 1 mg/kg intravenous dose; type: functional, Canis lupus familiaris, Myocardium; in short: as §1
Canis familiaris [8] = test: Heart rate (HR) in an acutely instrumented anesthetized dog model at 0.01 mg/kg intravenous dose; type: functional, Canis lupus familiaris; in short: as §1
Canis familiaris [9] = test: Myocardial contractility in an acutely instrumented anesthetized dog model at 0.01 mg/kg intravenous dose; type: functional, Canis lupus familiaris, Myocardium; settings: dose 0.1 mg/kg, in the assay text read “0.1 mg/kg” for “0.01 mg/kg”; in short: as §1
Canis familiaris [10] = test: Heart rate (HR) in an acutely instrumented anesthetized dog model at 0.03 mg/kg intravenous dose; type: functional, Canis lupus familiaris; in short: as §1
Canis familiaris [11] = test: Heart rate (HR) in an acutely instrumented anesthetized dog model at 1 mg/kg intravenous dose; type: functional, Canis lupus familiaris; in short: as §1
Canis familiaris [12] = test: Change from control in mean arterial blood pressure (MABP) in an acutely instrumented anesthetized dog model at […] intravenous dose
Canis familiaris [13] = test: Heart rate (HR) in an acutely instrumented anesthetized dog model at 0.1 mg/kg intravenous dose; type: functional, Canis lupus familiaris; in short: as §1
Canis familiaris [14] = test: Myocardial contractility in an acutely instrumented anesthetized dog model at […] intravenous dose; type: functional, Canis lupus familiaris, Myocardium
Canis familiaris [15] = test: Myocardial contractility in an acutely instrumented anesthetized dog model at 0.03 mg/kg intravenous dose; type: functional, Canis lupus familiaris, Myocardium; in short: as §1
Canis familiaris [16] = test: Myocardial contractility in conscious dog model after 34-40 minutes at […] oral administration, activity >3 hr (p<0.05); type: functional, Canis lupus familiaris, Myocardium
Canis familiaris [17] = test: Mean arterial blood pressure (MABP) in an acutely instrumented anesthetized dog model at 0.003 mg/kg intravenous dose; type: functional, Canis lupus familiaris; in short: as §1
Canis familiaris [18] = test: Myocardial contractility in conscious dog model after 34-40 minutes at 1 mg/kg oral administration, activity >4 hr; type: functional, Canis lupus familiaris, Myocardium
In short: (§2)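 Conscious, fasted adult mongrel dogs with surgically implanted devices for ECG, aortic pressure and flow, and LV pressure. Drug given by gavage as a solution or suspension, in single or multiple doses. Contractility recorded as % increase 34-40 min after dosing, with duration of response noted. Mean ± SEM; Student's t test, p < 0.05.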

Canis familiaris [19] = test: Heart rate (HR) in an acutely instrumented anesthetized dog model at 0.001 mg/kg intravenous dose; type: functional, Canis lupus familiaris; in short: as §1
Canis familiaris [20] = test: Heart rate (HR) in an acutely instrumented anesthetized dog model at 0.003 mg/kg intravenous dose; type: functional, Canis lupus familiaris; in short: as §1
Canis familiaris [21] = test: Myocardial contractility in conscious dog model after 34-40 minutes at 0.1 mg/kg oral administration, range 5-10; type: functional, Canis lupus familiaris, Myocardium; in short: as §2
Canis familiaris [22] = test: Mean arterial blood pressure (MABP) in an acutely instrumented anesthetized dog model at 0.001 mg/kg intravenous dose; type: functional, Canis lupus familiaris; in short: as §1
Canis familiaris [23] = test: Myocardial contractility in conscious dog model after 34-40 minutes at 1 mg/kg oral administration, activity 3-4 hr (p<0.05); type: functional, Canis lupus familiaris, Myocardium; in short: as §2
[24] = dose 0.01 mg/kg, in the assay text read “0.01 mg/kg” for “0.001 mg/kg”

SMILES: Cc1nc(O)c(C#N)c(C)c1-c1ccc(-n2ccnc2)cc1
- MABP change from control (Canis familiaris [1]): -17.5%
- Change from Control (LV dp/dt) (Canis familiaris [2]; [24]): 21%
- MABP change from control (Canis familiaris [3]): 0%
- MABP % change from control (Canis familiaris [4]): -6
- MABP change from control (Canis familiaris [5]): -49%
- HR change from control (Canis familiaris [6]): 16%
- Change from Control (LV dp/dt) (Canis familiaris [7]): 135%
- HR change from control (Canis familiaris [8]): 1%
- Change from Control (LV dp/dt) (Canis familiaris [9]): 137%
- HR change from control (Canis familiaris [10]): 2%
- HR change from control (Canis familiaris [11]): 26%
- MABP change from control (Canis familiaris [12]): -35%
- HR change from control (Canis familiaris [13]): 15%
- Change from Control (LV dp/dt) (Canis familiaris [14]): 160%
- Change from Control (LV dp/dt) (Canis familiaris [15]): 86%

SMILES: Cc1c(-c2ccc(-n3ccnc3)cc2)cnc(O)c1C#N
- MABP change from control (Canis familiaris [1]): 5.5%
- Change from Control (LV dp/dt) (Canis familiaris [2]; [24]): 2.5%
- MABP change from control (Canis familiaris [3]): 1.5%
- MABP % change from control (Canis familiaris [4]): 4.7
- MABP change from control (Canis familiaris [5]): -2.5%
- HR change from control (Canis familiaris [6]): 7.5%
- Change from Control (LV dp/dt) (Canis familiaris [7]): 125.5%
- HR change from control (Canis familiaris [8]): -0.5%
- Change from Control (LV dp/dt) (Canis familiaris [9]): 21%
- HR change from control (Canis familiaris [10]): 2%
- HR change from control (Canis familiaris [11]): 19.5%
- MABP change from control (Canis familiaris [12]): 9.7%
- HR change from control (Canis familiaris [13]): 4.5%
- Change from Control (LV dp/dt) (Canis familiaris [14]): 54%
- Change from Control (LV dp/dt) (Canis familiaris [15]): 12%

SMILES: Cc1nc(O)ccc1-c1ccc(-n2ccnc2)cc1
- MABP change from control (Canis familiaris [1]): -9.5%
- Change from Control (LV dp/dt) (Canis familiaris [2]; [24]): 36%
- MABP change from control (Canis familiaris [3]): -2.5%
- MABP % change from control (Canis familiaris [4]): -2
- MABP change from control (Canis familiaris [5]): -19.5%
- HR change from control (Canis familiaris [6]): 26%
- Change from Control (LV dp/dt) (Canis familiaris [7]): 122%
- HR change from control (Canis familiaris [8]): 3%
- Change from Control (LV dp/dt) (Canis familiaris [9]): 109%
- HR change from control (Canis familiaris [10]): 9%
- HR change from control (Canis familiaris [11]): 29%
- MABP change from control (Canis familiaris [12]): -20%
- HR change from control (Canis familiaris [13]): 17%
- Change from Control (LV dp/dt) (Canis familiaris [14]): 121%
- Change from Control (LV dp/dt) (Canis familiaris [15]): 85%

SMILES: Cc1nc(O)c(C#N)cc1-c1ccc(-n2ccnc2)cc1
- Increase contractility (Canis familiaris [16]): 35%
- MABP change from control (Canis familiaris [17]): 1.7%
- Increase contractility (Canis familiaris [18]): 75%
- HR change from control (Canis familiaris [19]): 1%
- MABP change from control (Canis familiaris [1]): -9.7%
- Change from Control (LV dp/dt) (Canis familiaris [2]): 4.5%
- Change from Control (LV dp/dt) (Canis familiaris [2]; [24]): 50.3%
- MABP change from control (Canis familiaris [3]): 0.75%
- HR change from control (Canis familiaris [20]): 3%
- MABP % change from control (Canis familiaris [4]): -2.2
- Increase contractility (Canis familiaris [21]): 10%
- MABP (Canis familiaris [22]): -1
- HR change from control (Canis familiaris [8]): 4.5%
- Change from Control (LV dp/dt) (Canis familiaris [9]): 154%
- HR change from control (Canis familiaris [10]): 14%
- HR change from control (Canis familiaris [13]): 34.7%
- Change from Control (LV dp/dt) (Canis familiaris [15]): 122.7%

SMILES: Cc1nc(O)c(N)cc1-c1ccc(-n2ccnc2)cc1
- MABP change from control (Canis familiaris [1]): -5%
- Change from Control (LV dp/dt) (Canis familiaris [2]; [24]): 24.5%
- MABP change from control (Canis familiaris [3]): 0.5%
- MABP % change from control (Canis familiaris [4]): 1
- MABP change from control (Canis familiaris [5]): -27.5%
- HR change from control (Canis familiaris [6]): 21.5%
- Change from Control (LV dp/dt) (Canis familiaris [7]): 105.5%
- HR change from control (Canis familiaris [8]): -1.5%
- Change from Control (LV dp/dt) (Canis familiaris [9]): 134.5%
- HR change from control (Canis familiaris [10]): 12%
- HR change from control (Canis familiaris [11]): 22%
- MABP change from control (Canis familiaris [12]): -17.5%
- HR change from control (Canis familiaris [13]): 18%
- Change from Control (LV dp/dt) (Canis familiaris [14]): 125.5%
- Change from Control (LV dp/dt) (Canis familiaris [15]): 80.5%

SMILES: Cc1c(-c2ccc(-n3ccnc3)cc2)cc(C#N)c(=O)n1C
- MABP change from control (Canis familiaris [1]): 2%
- Change from Control (LV dp/dt) (Canis familiaris [2]; [24]): 8%
- MABP change from control (Canis familiaris [3]): 2%
- MABP % change from control (Canis familiaris [4]): 1
- MABP change from control (Canis familiaris [5]): 0.5%
- HR change from control (Canis familiaris [6]): 2%
- Change from Control (LV dp/dt) (Canis familiaris [7]): 39%
- HR change from control (Canis familiaris [8]): 1%
- Change from Control (LV dp/dt) (Canis familiaris [9]): 16%
- HR change from control (Canis familiaris [10]): 0%
- HR change from control (Canis familiaris [11]): 3%
- MABP change from control (Canis familiaris [12]): 1.5%
- HR change from control (Canis familiaris [13]): 3%
- Change from Control (LV dp/dt) (Canis familiaris [14]): 18%
- Change from Control (LV dp/dt) (Canis familiaris [15]): 10%

SMILES: Cc1[nH]c(=O)c(C#N)cc1-c1ccncc1 [MILRINONE]
- MABP change from control (Canis familiaris [1]): -13%
- Change from Control (LV dp/dt) (Canis familiaris [2]; [24]): 30.5%
- MABP change from control (Canis familiaris [3]): -2%
- Increase contractility (Canis familiaris [23]): 45%
- MABP % change from control (Canis familiaris [4]): -8
- MABP change from control (Canis familiaris [5]): -36.9%
- HR change from control (Canis familiaris [6]): 39.2%
- Change from Control (LV dp/dt) (Canis familiaris [7]): 148.5%
- HR change from control (Canis familiaris [8]): 3%
- Change from Control (LV dp/dt) (Canis familiaris [9]): 113%
- HR change from control (Canis familiaris [10]): 13.5%
- HR change from control (Canis familiaris [11]): 48.5%
- MABP change from control (Canis familiaris [12]): -19.9%
- HR change from control (Canis familiaris [13]): 27%
- Change from Control (LV dp/dt) (Canis familiaris [14]): 142.5%
- Change from Control (LV dp/dt) (Canis familiaris [15]): 77.5%
